This is a sample that favours compounds with a hit; in the whole collection about 2.5% have one here.
ADAM10 inh: ADAM10 inhibition, QFRET primary screen | O14672 | recombinant ADAM10, EDANS/DABCYL FRET peptide cleavage, 3 h | inhibition, % at 7 µM | 370,000 compounds, 0.62% hits;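 active means inhibition above a per-campaign cutoff equal to the mean of compounds falling between control-based bounds plus 3 SD, cut at about 20% in these data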;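 further: 0% = DMSO wells while the 100% control is not disclosed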
KLK7 zymogen act: activators of human kallikrein-7 zymogen | P49862 | AID 652039 | 370,000 compounds, 0.9% hits | purified proKLK7, EDANS-DABCYL substrate fluorescence; 100% is mature enzyme control, 0% vehicle | activation, % at 7 µM;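 active means activation above the mean of all tested compounds plus 3 SD, computed per campaign excluding outliers beyond control limits, cut at about 13% in these data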
Target sequence (P49862 whole entry, looked up): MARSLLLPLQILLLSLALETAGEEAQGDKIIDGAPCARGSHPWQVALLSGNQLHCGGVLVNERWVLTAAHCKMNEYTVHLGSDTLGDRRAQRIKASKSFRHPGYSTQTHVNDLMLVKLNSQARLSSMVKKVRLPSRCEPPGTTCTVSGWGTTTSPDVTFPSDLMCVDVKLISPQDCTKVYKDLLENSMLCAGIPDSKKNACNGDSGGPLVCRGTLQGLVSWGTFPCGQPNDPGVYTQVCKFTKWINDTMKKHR
ADAM17 inh: inhibits human ADAM17 | P78536 | recombinant ADAM17, EDANS/DABCYL FRET peptide cleavage | inhibition, % at 6.95 µM | 370,000 compounds, 0.83% hits | AID 720648;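 active means inhibition above the mean of compounds lying between control limits plus 3 SD, set per campaign, cut at about 8.5% in these data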;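 further: 0% = DMSO-only wells as the low control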
NR2E3 ag-1: agonists of human nuclear receptor NR2E3; AID 2300; 320,000 compounds, 0.12% hits; GST-NR2E3/biotin-RetCOR TR-FRET, 1536-well; inhibition of corepressor binding, % at 4.78 µM;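 active means percent inhibition above the cutoff of mean plus 3 SD of all tested compounds, set per screening campaign, cut at about 20% in these data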;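 further: 0% = DMSO wells and 100% = biotin wells as full block of FRET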
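Material: NR2E3–RetCOR corepressor complex / Amount: 1.35 nM GST-NR2E3 / Medium: Tris pH 7.5 / Compound: single nominal compound dose of 4.8 µM / Incubation: 5 h at 4 °C / Technique: TR-FRET, Eu(K)-anti-GST donor, streptavidin-D2 acceptor, ex 340, em 617/671 nm / Read-out basis: percent loss of FRET ratio relative to control wells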
GASC-1 inh: inhibitors of human GASC-1 (JMJD2C) demethylase. AID 2099. Q9H3R0. inhibition, % at 2.35 µM. 330,000 compounds, 0.069% hits. GST-JMJD2C(1-420) H3K9me3 demethylation, DELFIA europium;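 active means more than half of a compound's replicate wells show inhibition beyond 50%, single wells judged on their own value; inconclusive means some, but no more than half, of replicates pass 50% inhibition; inactive means no replicate passes 50% inhibition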;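 further: signal counts dimethyl H3K9 product captured on neutravidin plate; 0% = median of DMSO wells and 100% = 0.3 times that DMSO median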
Target sequence (Q9H3R0 1-420 limits assumed): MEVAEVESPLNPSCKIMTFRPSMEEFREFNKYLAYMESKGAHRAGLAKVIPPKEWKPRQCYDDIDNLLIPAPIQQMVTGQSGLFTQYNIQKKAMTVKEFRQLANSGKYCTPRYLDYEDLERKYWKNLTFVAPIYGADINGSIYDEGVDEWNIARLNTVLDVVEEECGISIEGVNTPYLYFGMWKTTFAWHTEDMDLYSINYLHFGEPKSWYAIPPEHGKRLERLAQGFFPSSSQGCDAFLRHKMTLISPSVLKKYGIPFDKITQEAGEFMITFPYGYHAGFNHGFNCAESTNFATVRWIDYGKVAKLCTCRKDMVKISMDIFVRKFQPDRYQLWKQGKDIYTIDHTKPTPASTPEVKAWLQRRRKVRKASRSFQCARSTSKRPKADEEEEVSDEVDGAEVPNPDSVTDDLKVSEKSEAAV
NR2E3 ag-2: agonists of human NR2E3 nuclear receptor | CHO-S Gal4-NCOR/VP16-NR2E3 two-hybrid, luciferase | inhibition of corepressor binding, % at 3.98 µM | 360,000 compounds, 0.35% hits;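 active means inhibition above the mean of all tested compounds plus 3 SD, cut at about 70% in these data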;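 further: 0% = DMSO with NR2E3 transfected cells and 100% = cells lacking NR2E3 construct; higher means lower luciferase signal from less NR2E3 corepressor binding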
NR2E3 ag confirm-1: confirmation of human NR2E3 nuclear receptor agonists | cell-free NR2E3 corepressor release, TR-FRET, 5 h | shares compounds with NR2E3 ag-1 | 360 compounds, 39% hits | activation (reported as inhibition), % at 3.98 µM; in the data active means activation above about 20%
PPARg-NCOR2 ag: counter-screen for NR2E3 agonists: human PPARgamma-NCOR2 interaction agonists | shares compounds with NR2E3 ag-1 | TR-FRET PPARg-NCOR2 coregulator interaction, biochemical | inhibition, % at 3.98 µM | 360 compounds, 45% hits | AID 504787; in the data active means inhibition above about 20%;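 further: 0% = DMSO vehicle and 100% = wells without protein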
NR2E3 ag confirm-2: NR2E3 agonism confirmed in two-hybrid assay; inhibition, % at 3.98 µM; 2,300 compounds, 51% hits; AID 624378; shares compounds with NR2E3 ag-2; CHO-S mammalian two-hybrid NR2E3-NCOR, luciferase luminescence;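 active means average inhibition above a cutoff equal to the mean inhibition of all tested compounds plus one SD, cut at about 70% in these data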;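 further: 0% = DMSO in NR2E3 cells and 100% = DMSO in cells lacking NR2E3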
GAL4-VP16 luc: reduces GAL4-VP16 reporter signal in NR2E3 counterscreen; inhibition, % at 3.98 µM; 2,300 compounds, 29% hits; CHO-S GAL4-VP16 luciferase reporter, luminescence; shares compounds with NR2E3 ag-2;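 active means mean inhibition above a cutoff equal to the average over all tested compounds plus one standard deviation, cut at about 70% in these data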;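 further: luciferase from a UAS reporter driven by GAL4-VP16 transactivation; 0% = DMSO with VP16-transfected cells and 100% = DMSO with cells lacking VP16; higher means less reporter light so more repression of VP16 activity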
The depositor's hits bear a star; ? = inconclusive; / = no result given.

SMILES	ADAM10 inh	KLK7 zymogen act	ADAM17 inh	NR2E3 ag-1	GASC-1 inh	NR2E3 ag-2	NR2E3 ag confirm-2	GAL4-VP16 luc	others
c1ccc(CN2COC3CCCCCC32)cc1 (stereo not drawn)	/	/	/	/	/	4.1	/	/
CC(O)C1C=CC=CC(=O)OC2CC3OC4C5OC5(C)CCC4(COC(=O)C4OC4(C)C(O)CO1)C2(C)C31CO1 (stereo not drawn)	-0.7	0.0	-2.1	/	/	101.1*	99.2*	97.4*
CCn1c(=O)cc(OCC(=O)N2CCC3(CC2)OCCO3)c2ccccc21	-2.3	-0.1	0.4	1.7	0.6	-5.5	/	/
Cc1ccc(C)c(OCc2cc(C(=O)N3C[C@H]4C[C@@H](C3)c3cccc(=O)n3C4)no2)c1	-14.0	-0.2	-2.3	2.1	-2.9	0.6	/	/
CN1CC[C@@H]2CN[C@H](c3ccccc3Br)C[C@@H]21	-9.4	0.0	-4.5	/	/	/	/	/
CCOc1cc2c(cc1OCC)-n1cccc1C(c1cccc(OCC)c1O)NC2 (stereo not drawn)	8.4	0.5	-1.4	-0.6	7.9	0.7	/	/
CCn1nc(-c2cccs2)nc2c(=O)n(C)c(=O)nc1-2	/	/	/	/	/	106.4*	/	/
Cc1ccsc1C(=O)C1CCCN(Cc2c(C)nn(C(C)C)c2C)C1 (stereo not drawn)	-1.1	0.2	-1.6	0.7	-21.4	27.0	/	/
ON1C2CCCCC2N(O)C1c1ccccc1 (stereo not drawn)	-1.9	-0.3	-3.2	3.5	3.5	-9.0	/	/
COc1cc2nc(CN3CC=C(c4ccccc4)CC3)[nH]c(=O)c2cc1OC	-26.2	-1.1	-11.3	0.2	8.2	90.2*	99.3*	42.1
CN(C)c1ccc(/C=C/C=C/c2sc3ccccc3[n+]2C)cc1	4.3	-0.7	-1.5	-12.7	7.0	19.7	/	/
CCN1C(=O)C(=C/C=C/c2ccco2)C(=O)N(CC)C1=S	7.2	1.2	-0.8	-0.8	37.7	-14.4	/	/
COc1c(C)cc(C(=O)C2CCCN(C3CCOCC3)C2)cc1C (stereo not drawn)	0.8	0.2	-2.8	-0.4	-14.8	38.6	/	/
CC(C)COC(=O)c1ccccc1C(=O)OCC(C)C	-11.0	-0.4	-0.5	-0.9	?	-8.8	/	/
CC(=O)OC1C(=O)OCC23CCC4(C)OC4C2OC2CC(OC(=O)C=CC=CC(=O)OCCC1C)C3(C)C21CO1 (stereo not drawn)	-4.0	0.2	-5.0	/	/	101.8*	98.5*	98.6*
CO[C@H]([C@H](C)/C=C/N(C)C=O)[C@@H](C)C(=O)CC[C@H](C)[C@H](O)[C@H](C)[C@H]1OC(=O)/C=C/C(C)=C/[C@H](O)[C@H](OC)C[C@@H]2C=CC[C@@H](C[C@H](OC)[C@@H](CO)[C@@H](OC)C[C@@H](OC)[C@@H]1C)O2	4.9	/	-0.6	/	/	/	/	/
COc1cc2c(cc1OC)C1C(=O)c3ccc4c(c3OC1CO2)CC(C(C)C)O4 (stereo not drawn)	-10.9	0.4	-4.1	/	/	102.3*	96.2*	94.3*
CC1=C(N2CC2)C(=O)C(CO)=C(N2CC2)C1=O	-16.3	-1.0	-4.3	/	/	58.9	99.4*	96.4*
O=C(NCCN1CCC2(CC1)C(=O)NCN2c1ccccc1)c1ccc(OC(F)(F)F)cc1	-15.3	0.4	-7.9	/	/	/	/	/
CC(=O)OC(C)(C)/C=C/C(=O)[C@](C)(O)[C@H]1[C@H](O)C[C@@]2(C)[C@@H]3CC=C4[C@H](C[C@H](O)C(=O)C4(C)C)[C@]3(C)C(=O)C[C@]12C	/	/	/	/	/	43.3	/	/
Cc1cc(O)c2c(c1)C(=O)C13C(=C2O)C(=O)[C@H]2[C@@H](O)[C@@H]1[C@H]1[C@H](O)[C@@H]3C(=O)C3=C(O)c4c(O)cc(C)cc4C(=O)C312 (stereo partly drawn)	/	/	/	1.1	-4.4	101.6*	/	/
CC(=O)OC(C)(C)/C=C/C(=O)C(C)(O)C1C(O)CC2(C)C3CC=C4C(CC(O)C(=O)C4(C)C)C3(C)C(=O)CC12C (stereo not drawn)	-13.3	0.7	-3.7	/	/	62.7	79.7*	47.6
CCN1C(=O)C(=C2C=C(C)N(Cc3ccco3)C(C)=C2)C(=O)N(CC)C1=S	-0.2	1.1	-4.4	25.5*	2.5	-2.1	/	/	NR2E3 ag confirm-1=14.0;PPARg-NCOR2 ag=16.7
Oc1c(Cl)c(Cl)c(Cl)c(Cl)c1Cl	11.7	0.2	0.3	-2.8	-49.0	98.3*	98.7*	91.8*
C[C@@H]1C[C@@H]([C@H](O)CC2CC(=O)NC(=O)C2)C(=O)[C@@H](C)C1	-14.6	0.3	-4.5	2.7	1.5	102.3*	100.4*	94.8*
SMILES	ADAM10 inh	KLK7 zymogen act	ADAM17 inh	NR2E3 ag-1	GASC-1 inh	NR2E3 ag-2	NR2E3 ag confirm-2	GAL4-VP16 luc	others
C[CH2][Hg][S]c1ccccc1C(=O)O	-11.7	-0.1	-3.5	4.0	/	93.4*	/	/
CN(C)c1ccc(/C=C/c2cc[n+](C)c3ccccc23)cc1	1.9	0.3	-1.4	/	/	60.5	76.7*	37.5
Cc1cc(OCC(=O)N2CCCN(C)CC2)ccc1Cl	4.5	0.2	4.4	3.3	-14.1	-15.0	/	/
NC(Cc1cc(O)c(O)cc1O)C(=O)O (stereo not drawn)	/	/	/	25.5*	/	/	/	/	NR2E3 ag confirm-1=37.5*;PPARg-NCOR2 ag=1.7
CCC1(OC(=O)CN)C(=O)OCc2c1cc1n(c2=O)Cc2cc3ccccc3nc2-1 (stereo not drawn)	/	/	/	4.1	-5.6	93.2*	93.9*	56.1
O=C1NC(=O)N(Cc2ccccc2)C(=O)/C1=C/C=C/c1ccco1	-9.3	-0.4	-3.7	4.8	57.6*	-17.1	/	/
COc1cc(C)c(CN2CC=C(c3ccc(F)cc3)CC2)cc1C	-0.9	0.1	-0.6	3.3	6.9	-19.4	/	/
COc1ccc(N2C(=O)/C(=C/C=C/c3ccccc3[N+](=O)[O-])C(=O)NC2=S)cc1	5.2	0.2	1.5	/	13.2	/	/	/
COc1cc2c(cc1OC)[C@@H]1C(=O)c3ccc4c(c3O[C@@H]1CO2)C[C@H](C(C)C)O4	-1.8	-0.2	-2.1	0.2	-17.7	96.0*	99.8*	92.7*
c1ccc2c3c(ccc2c1)OCC1CONC31 (stereo not drawn)	-15.3	-0.8	-5.7	-3.1	82.3*	/	/	/
CCOC(=O)c1c(NC(=O)c2c(N)n(CCCOC)c3nc4ccccc4nc23)sc2c1CCCC2	-12.2	-0.1	-7.9	1.6	-1.7	11.3	/	/

Screening data: PubChem BioAssay, several laboratories
